Screens (PubChem)
hERG rescue = hERG (human) protection from proarrhythmic block; CHO-hERG, FluxOR thallium flux, dofetilide IC70 present; AID 1511; activation (rescue from dofetilide block), less the hit threshold, % at 10 µM; 310,000 tested, 0.51% active;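 active means activation above the mean of controls blocked by dofetilide plus 5 SD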;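 further: thallium influx through hERG after potassium depolarization seen as dye fluorescence rise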
KCNQ1 inh = blocks the human KCNQ1 potassium channel; P51787; CHO-K1 KCNQ1, FluxOR thallium flux fluorescence; stronger effect = higher value; B-score at 10 µM; 310,000 tested, 1.3% active; AID 2642;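 active means compounds whose thallium flux B-score, printed positive for inhibition, exceeds three library SD while starting fluorescence stays within three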;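 further: channel opened by potassium depolarization with thallium stimulus after 20 min compound exposure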
KCNK3 inh = human KCNK3 channel inhibition, primary screen. 340,000 tested, 0.84% active. CHO-KCNK3 thallium flux, FluxOR fluorescence; stronger effect = lower value. O14649. B-score at 10 µM;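 active means B-score under library mean minus 4 SD, starting fluorescence ratio at most library mean plus 5 SD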;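 further: more negative B-score means stronger inhibition of thallium flux through KCNK3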
Target sequence (O14649 whole entry, looked up): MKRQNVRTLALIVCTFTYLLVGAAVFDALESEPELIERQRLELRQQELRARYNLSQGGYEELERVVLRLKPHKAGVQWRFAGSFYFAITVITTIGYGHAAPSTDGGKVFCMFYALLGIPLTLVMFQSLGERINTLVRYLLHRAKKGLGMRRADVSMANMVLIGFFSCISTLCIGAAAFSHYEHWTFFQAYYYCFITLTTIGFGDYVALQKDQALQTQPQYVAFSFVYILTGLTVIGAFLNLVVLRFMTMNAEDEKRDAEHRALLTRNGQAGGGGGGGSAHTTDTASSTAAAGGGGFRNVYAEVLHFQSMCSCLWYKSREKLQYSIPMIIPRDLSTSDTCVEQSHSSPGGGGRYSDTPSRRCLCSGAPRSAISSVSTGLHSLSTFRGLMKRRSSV
KCNQ1 pot = potentiators or activators of human KCNQ1 potassium channel; P51787; CHO-K1 KCNQ1, thallium flux FluxOR fluorescence; stronger effect = higher value; B-score at 10 µM; 310,000 tested, 0.35% active; AID 2648;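 active means fluorescence ratio B-score, a plate-corrected score, at least three library SD, with initial intensity B-score within 5 SD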
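Schedule – 37 °C overnight plating, 90-min dark dye load, 20-min compound pretreatment · System – stable KCNQ1 CHO-K1 line · Probe or stimulus – thallium- and potassium-containing depolarizing buffer · Measured by – kinetic FluxOR fluorescence, 10 s baseline plus 110 s post-stimulus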
KCNK9 block = inhibitors of human KCNK9 two-pore domain potassium channel. 310,000 tested, 1.2% active. B-score at 10 µM. HEK293 KCNK9, FluxOR thallium flux fluorescence; stronger effect = lower value. Q9NPC2;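 active means ratio B-score over 3 SD below the library mean, with starting fluorescence within 5 SD of its mean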;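 further: negative B-score means less thallium flux so channel inhibition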
An asterisk follows results filed as active; i = inactive; x = no result given. Sampled rows, rich in hits. Any-hit rate of the full collection: about 3.1%.

SMILES	hERG rescue	KCNQ1 inh	KCNK3 inh	KCNQ1 pot	KCNK9 block
CCc1ccc(NC(=O)C(=O)NNC(=O)c2ccc(OC)cc2)cc1	36*	i	i	77*	i
Cc1ccc(S(=O)(=O)N2CCOC23CCN(S(=O)(=O)c2c(C)cc(C)cc2C)CC3)cc1	-9	i	i	i	i
COc1ccc(-c2nn(-c3ccccc3)cc2CNCCN2CCOC2=O)c(F)c1	-11	i	i	i	i
Cn1ccnc1Sc1cc(NCCCO)c([N+](=O)[O-])c2nonc12	-31	6*	i	i	i
Cc1ccc(C)c(OCc2cc(C(=O)N3CCN(C(=O)c4ccco4)CC3)no2)c1	-11	i	i	i	i
CSc1ncc(C(=O)Nc2ccccc2C)c(C)n1	-4	i	i	i	i
Cc1cccc(NC(=O)CSCC(=O)Nc2cc(S(=O)(=O)N3CCOCC3)ccc2N2CCCC2)c1	-5	i	i	i	i
CCC(C)(C)C1CCC(NC(=O)c2ccc(S(=O)(=O)N3CCOCC3)cc2)CC1 (stereo not drawn)	x	x	i	x	x
c1ccc(N2CC3COc4ccccc4C3=N2)cc1 (stereo not drawn)	x	x	i	x	x
O=S(=O)(c1ccc(SCc2cccc(Cl)c2)nc1)N1CCCC1	x	x	-9.5*	x	x
CCC(C)(c1ccc(C=O)s1)c1ccc(C=O)s1	6.0*	i	i	i	i
CCOc1ccc(Br)cc1S(=O)(=O)Nc1ccc(C(=O)Nc2ccc(C)cc2)cc1	-4	i	i	i	-7.1*
CC(C)(C)c1ccc(Oc2ccc(N)cn2)cc1	-1	i	i	21*	i
COc1ccc(C(=O)Nc2ccc3c(c2)nc(CCNC(=O)c2ccco2)n3C)cc1	-4	i	i	i	i
COc1ccc(-n2c(-c3ccc(Br)cc3)c[n+]3c2CCc2ccccc2-3)cc1	-25	10*	i	i	i
COC(=O)C1=C(C)NC2=C(C(=O)CCC2)C1c1ccc(-c2ccsc2C(=O)OC)o1 (stereo not drawn)	14*	i	i	i	i
COc1cc(C(=O)O)ccc1OCc1ccncc1	1	i	i	i	i
CC(NC(=S)NCCc1ccccc1)C(c1cccs1)N1CCN(Cc2ccccc2)CC1 (stereo not drawn)	-12	6*	i	i	i
CC(OC(=O)c1nn(C)c(=O)c2ccccc12)C(=O)NCc1ccc2c(c1)OCO2 (stereo not drawn)	-17	i	i	i	i
Cc1ccc(C(=O)Oc2ccc3ccc(=O)oc3c2)cc1	-4	i	i	i	i
CC(=O)c1ccc(-c2cccc(-c3nc4ccccn4c3NC3CCCCC3)c2)cc1	-6	i	i	i	-7.7*
O=[N+]([O-])c1c(NCCCO)cc(Sc2ccc(Cl)cc2)c2nonc12	-12	i	i	i	i
O=c1[nH]c(CN2CCN(c3ncccn3)CC2)nc2c(Br)cc(Br)cc12	-16	i	i	i	-7.5*
CCCCc1nc2cc(C(=O)N3CCCC(COC)C3)ccc2o1 (stereo not drawn)	-6	i	i	i	i
CN(c1ccccc1)S(=O)(=O)c1cccc(C(=O)OCC(=O)NCc2ccccc2)c1	x	x	i	x	x
SMILES	hERG rescue	KCNQ1 inh	KCNK3 inh	KCNQ1 pot	KCNK9 block
O=C(CNc1cccc(C(F)(F)F)c1)Nc1cccc(S(=O)(=O)N2CCCC2)c1	x	x	-9.3*	x	x
CCCCC1(CO)C(=O)N(c2ccccc2)N(c2ccccc2)C1=O	-5	i	i	i	i
COc1ccc(-c2csc(N(CCCN(C)C)C(=O)c3ccccc3Cl)n2)cc1	-4	i	i	11*	i
CCN(CC)S(=O)(=O)c1ccc(OCC(=O)NC(=O)Cc2ccccc2)c([N+](=O)[O-])c1	x	x	i	x	x
C[C@@H]1CC=C[C@H]2[C@H]1C(=O)N(Cc1ccccc1)[C@H]2c1ccoc1	-15	i	i	i	i
COc1ccccc1/C=N/N1C(=O)c2cccc3cccc(c23)C1=O	7.2*	i	i	i	i
Cc1c(C(=O)Nc2ccccc2[N+](=O)[O-])csc1-c1ccccc1	-16	i	i	i	-6.7*
CCNCC(=O)N1c2ccccc2CCc2ccc(NC(C)=O)cc21	-2	i	i	i	i
CC(C)(C)C(=O)CC(=O)Nc1ccc(Cl)c(N)c1	4.9*	i	i	i	i
Cc1sc2ncnc(SCc3ccc(C(=O)O)cc3)c2c1C	-5	i	i	i	i
COc1ccc(CNC(=O)CCNC(=O)c2ccco2)cc1OC	x	x	i	x	x
CC(C)(C)OC(=O)C[C@H]1C/C=C\C[C@H](CC(=O)N(CCO)Cc2ccccc2)C(=O)N[C@@H](Cc2ccccc2)COC1=O	x	x	i	x	x
O=c1[nH]c(-c2ccc(Cl)cc2)cs1	-2	i	i	i	i
CCN(CC)S(=O)(=O)c1cccc(NC(=O)CCNC(=O)NC23CC4CC(CC(C4)C2)C3)c1	-13	8*	i	i	i
COC(=O)c1c(NC(=O)CSc2ccccc2N)sc(C)c1C	-5	i	i	i	-7.6*
CCOc1ccccc1CN1CCNC(=O)C1CC(=O)NCCCn1cccn1 (stereo not drawn)	-5	i	i	i	i
COc1ccccc1/C=C1\SC(=S)N(CCC(=O)Nc2cccc(O)c2)C1=O	1	i	i	i	i
Cc1ccc(C)c(OCc2cc(C(=O)N3CCc4sccc4C3)no2)c1	-15	i	i	i	i
CC(NC(=O)Cc1ccc(S(=O)(=O)N2CCOCC2)s1)c1ccc(Br)cc1 (stereo not drawn)	x	x	i	x	x
O=C(Nc1nccs1)c1ccc([N+](=O)[O-])cc1	-6	i	i	i	i
CCc1ccc(C2=CC(c3cc(Br)ccc3F)n3ncnc3N2)cc1 (stereo not drawn)	x	x	-8.9*	x	x
O=C1c2cccc3cccc(c23)C(=O)C1(O)O	8.0*	i	i	i	i
Cc1ccc(-n2ncc3c(=O)n(CC(=O)N4CCN(C(=O)c5ccco5)CC4)cnc32)cc1	x	x	i	x	x
CCC(C)n1cnc2c(c1=O)c1nc3ccccc3nc1n2Cc1ccc2c(c1)OCO2 (stereo not drawn)	-9	7*	x	i	-7.2*
CSC(=S)N/N=C(\C)c1ccccc1	20*	i	i	45*	i
CN(CCCNC(=O)CCCOc1cc(=O)n(C)c2ccccc12)Cc1ccccc1	-7	i	i	8*	i
O=C(CSc1nnc2ccccn12)c1ccc(Cl)cc1	-14	i	i	i	i
N#CC(C#N)=C(Nc1ccc(F)cc1)SCc1cccc(Br)c1	-21	7*	i	i	i
